How the values were obtained:
A549 [1] = experiment: Cytotoxicity against human A549 cells after 72 hrs by SRB assay; assay type: functional, cell-based; conditions: A549, 72 h
How it was run: (§1)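 Cells seeded at 3–5 × 10³ per well in RPMI-1640 with 10% FBS containing a range of sample concentrations, exposed 72 h. Attached cells fixed in cold 50% trichloroacetic acid for 30 min, stained with 0.04% sulforhodamine B for 30 min, bound dye dissolved in 10 mM Tris base, absorbance read at 515 nm. Run in triplicate. KBvin is a vincristine-selected multidrug-resistant KB subline.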

[2] = Cytotoxicity against human KBVIN cells after 72 hrs by SRB assay; assay type: functional, cell-based; how it was run: as §1
KB [3] = experiment: Cytotoxicity against human KB cells after 72 hrs by SRB assay; assay type: functional, cell-based; how it was run: as §1
DU-145 [4] = experiment: Cytotoxicity against human DU145 cells after 72 hrs by SRB assay; assay type: functional, cell-based; conditions: DU-145, 72 h; how it was run: as §1
A549 [5] = experiment: Ratio of etoposide IC50 to compound IC50 for human A549 cells; assay type: functional
[6] = Ratio of etoposide IC50 to compound IC50 for human KBVIN cells; assay type: functional
DU-145 [7] = experiment: Ratio of etoposide IC50 to compound IC50 for human DU145 cells; assay type: functional
KB [8] = experiment: Ratio of etoposide IC50 to compound IC50 for human KB cells; assay type: functional

SMILES	IC50 (A549 [1])	IC50 [2]	IC50 (KB [3])	IC50 (DU-145 [4])	Ratio IC50 (A549 [5])	Ratio IC50 [6]	Ratio IC50 (DU-145 [7])	Ratio IC50 (KB [8])
COc1cc([C@@H]2c3cc4c(cc3[C@@H](NC(=S)NC(=O)c3ccccc3)[C@H]3COC(=O)[C@H]23)OCO4)cc(OC)c1O	12 µM	9.93 µM	8.96 µM	9.88 µM				
COc1cc([C@@H]2c3cc4c(cc3[C@@H](NC(=S)NC(=O)c3ccc(Cl)cc3)[C@H]3COC(=O)[C@H]23)OCO4)cc(OC)c1O	> 20 µM	> 20 µM	> 20 µM	> 20 µM				
COc1cc([C@@H]2c3cc4c(cc3[C@@H](NC(=S)NC(=O)c3ccc(Cl)cc3)[C@H]3COC(=O)[C@H]23)OCO4)cc(OC)c1OC	1.62 µM	2.01 µM	1.2 µM	1.16 µM				
COc1cc([C@@H]2c3cc4c(cc3[C@@H](NC(=S)NC(=O)c3ccc(C)cc3)[C@H]3COC(=O)[C@H]23)OCO4)cc(OC)c1OC	11.3 µM	12.2 µM	10.5 µM	10.5 µM				
COc1cc([C@@H]2c3cc4c(cc3[C@@H](NC(=S)NC(=O)c3ccc([N+](=O)[O-])cc3)[C@H]3COC(=O)[C@H]23)OCO4)cc(OC)c1OC	2.06 µM	1.65 µM	1.33 µM	1.57 µM				
COc1cc([C@@H]2c3cc4c(cc3[C@@H](NC(=S)NC(=O)c3cccc([N+](=O)[O-])c3)[C@H]3COC(=O)[C@H]23)OCO4)cc(OC)c1OC	10.3 µM	9.86 µM	9.27 µM	9.82 µM				
COc1cc([C@@H]2c3cc4c(cc3[C@@H](NC(=S)NC(=O)c3cccnc3)[C@H]3COC(=O)[C@H]23)OCO4)cc(OC)c1OC	15.5 µM	16.8 µM	14.2 µM	11.4 µM				
COc1cc([C@@H]2c3cc4c(cc3[C@@H](NC(=S)NC(=O)c3cnccc3Cl)[C@H]3COC(=O)[C@H]23)OCO4)cc(OC)c1OC	> 20 µM	> 20 µM	> 20 µM	> 20 µM				
COc1cc([C@@H]2c3cc4c(cc3[C@@H](NC(=S)NC(=O)c3cccnc3Cl)[C@H]3COC(=O)[C@H]23)OCO4)cc(OC)c1OC	> 20 µM	> 20 µM	> 20 µM	> 20 µM				
COc1cc([C@@H]2c3cc4c(cc3[C@@H](NC(=S)NC(=O)c3cncc(Br)c3)[C@H]3COC(=O)[C@H]23)OCO4)cc(OC)c1OC	> 20 µM	> 20 µM	> 20 µM	> 20 µM				
COc1cc([C@@H]2c3cc4c(cc3[C@@H](NC(=S)NC(=O)c3cccs3)[C@H]3COC(=O)[C@H]23)OCO4)cc(OC)c1OC	12.3 µM	12.5 µM	11.6 µM	11.2 µM				
COc1cc([C@@H]2c3cc4c(cc3[C@@H](NC(=S)NC(=O)c3ccco3)[C@H]3COC(=O)[C@H]23)OCO4)cc(OC)c1OC	> 20 µM	> 20 µM	> 20 µM	> 20 µM				
COc1cc([C@@H]2c3cc4c(cc3[C@@H](NC(=S)NC(=O)c3ccc5ccccc5c3)[C@H]3COC(=O)[C@H]23)OCO4)cc(OC)c1OC	0.11 µM	0.13 µM	0.12 µM	0.099 µM	20	20	20	20
COc1cc([C@@H]2c3cc4c(cc3[C@@H](NC(=S)NC(=O)c3ccco3)[C@H]3COC(=O)[C@H]23)OCO4)cc(OC)c1O	13.7 µM	9.46 µM	8.74 µM	8.49 µM				
COc1cc([C@@H]2c3cc4c(cc3[C@@H](NC(=S)NC(=O)c3cccs3)[C@H]3COC(=O)[C@H]23)OCO4)cc(OC)c1O	9.82 µM	9.24 µM	8.4 µM	7.34 µM				
COc1cc([C@@H]2c3cc4c(cc3[C@@H](NC(=S)NC(=O)c3ccc5ccccc5c3)[C@H]3COC(=O)[C@H]23)OCO4)cc(OC)c1O	11.8 µM	10.3 µM	7.23 µM	6.55 µM				
COc1cc([C@@H]2c3cc4c(cc3[C@@H](NC(=S)NC(C)=O)[C@H]3COC(=O)[C@H]23)OCO4)cc(OC)c1OC	13.1 µM	13.6 µM	13.4 µM	12.3 µM				
COc1cc([C@@H]2c3cc4c(cc3[C@@H](NC(=S)NC(=O)C3CCCCC3)[C@H]3COC(=O)[C@H]23)OCO4)cc(OC)c1OC	0.19 µM	0.098 µM	0.32 µM	0.17 µM	20	20	20	20
COc1cc([C@@H]2c3cc4c(cc3[C@@H](NC(=S)NC(=O)c3ccccc3)[C@H]3COC(=O)[C@H]23)OCO4)cc(OC)c1OC	1.13 µM	0.81 µM	0.9 µM	0.97 µM	20	20	20	20
COc1cc([C@@H]2c3cc4c(cc3[C@@H](NC(=S)NC(=O)c3ccc(F)cc3)[C@H]3COC(=O)[C@H]23)OCO4)cc(OC)c1OC	1.37 µM	1.38 µM	1.44 µM	1.15 µM				
COc1cc([C@@H]2c3cc4c(cc3[C@@H](O[C@@H]3O[C@@H]5CO[C@@H](C)O[C@H]5[C@H](O)[C@H]3O)[C@H]3COC(=O)[C@H]23)OCO4)cc(OC)c1O [ETOPOSIDE]	2.58 µM	> 20 µM	3.88 µM	2.03 µM				
